Measured values taken from PubChem BioAssay.
The source made the active and inactive calls.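 How the source made its calls, unless noted: active means a full or partial loss of lipid-probe fluorescence in the fish gall bladder, intestine or both, judged by eye; inactive means no fluorescence loss, or compound toxic to the fish.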

Assays:
[1] = inhibitors of TNFa-induced NFkB p65 translocation, primary screen, imaging, HUVEC, MLSMR starter and 10KST1 sets (AID 438;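 active means inhibition above 20% together with a positive visual image hit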;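 further: compound added about 3h40 before a 20 min TNFalpha stimulation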;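 on inhibition: signal is the nuclear over cytoplasmic p65 intensity ratio per well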); conditions: HUVEC TNFa-induced p65 nuclear translocation; cell count: measured here: nuclei count (cytotoxicity indicator), at 2.08 µM; inhibition: at 2 µM, stronger effect = higher value, 0% TNFa-plus-vehicle, 100% no-TNFa wells
[2] = endothelial E-selectin expression blockers – imaging, HUVEC, immunofluorescence, MLSMR starter and 10KST1 sets, primary screen (AID 487;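 active means visually confirmed hit in the image check and inhibition above 20%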;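 on inhibition: signal is fraction of cell area covered by stained E-selectin grains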;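 on nuclei count: 100% = median nuclei count of all wells on the same plate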); conditions: HUVEC TNFalpha-induced E-selectin immunofluorescence imaging, at 2 µM; inhibition: stronger effect = higher value; nuclei count: measured here: cell number, toxicity
[3] = Primary imaging screen for DUSP6 inhibitors that restore phospho-Erk in transfected HeLa cells, chemical complementation (AID 609;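 active means compounds giving at least 50% inhibition in the cell-based MKP-3 phosphatase rescue imaging test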;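 on inhibition: phospho-Erk level distribution per well compared with pooled transfected vehicle control wells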); conditions: HeLa MKP-3 transfected, phospho-Erk imaging KS statistic, at 10 µM, cells stimulated with TPA for 15 min
[4] = target: Dual specificity protein phosphatase 6 (Homo sapiens) (UniProt Q16828); test: as above; conditions: HeLa MKP-3 transfected, phospho-Erk imaging KS statistic; at 10 µM; stronger effect = higher value; cells stimulated with TPA for 15 min
[5] = target: Voltage-gated potassium channel subunit beta-2 (Rattus norvegicus) (UniProt P62483); test: inhibitors of rat Kvbeta2 reductase activity – biochemical, NADPH fluorescence, primary screen (AID 622;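 active means fluorescence slope higher than the sample average by over 3 SD, cut at about -0.22 in these data, passing the limit was not always enough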;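 further: slope of raw intensity against log time taken from 70 to 1610 s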); conditions: recombinant KvBeta, 4-cyanobenzaldehyde reduction, at 10 µM, stronger effect = higher value
[6] = target: Voltage-gated potassium channel subunit beta-2 (Rattus norvegicus) (UniProt P62483); test: enhancers of rat Kvbeta2 NADPH turnover – biochemical, NADPH fluorescence, primary screen (AID 623;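 active means NADPH fluorescence slope more negative than the mean of all samples by about 3 SD, 99.7% confidence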;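 further: fluorescence intensity change per second fitted from 20 to 320 s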); conditions: Recombinant KvBeta, NADPH fluorescence decrease slope, 10 min; at 10 µM; stronger effect = lower value
[7] = target: Alpha-2C adrenergic receptor (Homo sapiens) (UniProt P18825); test: compounds altering alpha2C-coupled GIRK flux – cell-based, HEK293 alpha2C/GIRK1/2, thallium flux, primary screen (AID 624;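 active means fluorescence slope after compound addition differing from the mean of all screened samples at 99.7% confidence, in either direction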;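 further: slope of fluorescence ratio to pre-addition baseline per second over 15 to 24 s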); conditions: thallium flux BTC fluorescence, at 10 µM, actives lie on both sides
[8] = inhibitors of larval lipid processing in zebrafish, primary screen, whole organism, PED6 fluorescence, gall bladder and intestine (AID 686); conditions: Zebrafish larvae PED6 lipid processing, fluorescence scoring; screened at 20 µM (by protocol);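 further: larvae 5 to 7 days old with five fish per well; signal comes from phospholipase A2 cleavage of quenched PED6 carried via bile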
How it was run: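 Incubation: overnight exposure of larvae to compound plus PED6 / Test system: live zebrafish larvae aged 5-7 days, whole organism / Amount: 5 larvae per well / Read-out basis: visual per-well fluorescence inhibition score / Signal: visual fluorescence microscopy scoring of gall bladder, gut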

[9] = loss of swimming-algae plug formation – whole organism, Chlamydomonas reinhardtii, WT vs cilia-less mutant, absorbance, 96-well, primary screen (AID 463189;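 active means inhibition at or above 50% relative to wild type and mutant plate controls; inactive means inhibition below 50%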;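 further: 0% = wild type cc124 cells in DMSO and 100% = ciliumless bld1 mutant cells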); conditions: Chlamydomonas reinhardtii gravitaxis, OD600 absorbance, 2 days; at 10 µM; stronger effect = higher value
[10] = measured here: cell density z-score
[11] = measured here: nuclear c-Myc green intensity z-score
[12] = measured here: nuclear pErk red intensity z-score, stronger effect = higher value

Chain of Dual specificity protein phosphatase 6 (Homo sapiens) (Q16828 whole entry, looked up): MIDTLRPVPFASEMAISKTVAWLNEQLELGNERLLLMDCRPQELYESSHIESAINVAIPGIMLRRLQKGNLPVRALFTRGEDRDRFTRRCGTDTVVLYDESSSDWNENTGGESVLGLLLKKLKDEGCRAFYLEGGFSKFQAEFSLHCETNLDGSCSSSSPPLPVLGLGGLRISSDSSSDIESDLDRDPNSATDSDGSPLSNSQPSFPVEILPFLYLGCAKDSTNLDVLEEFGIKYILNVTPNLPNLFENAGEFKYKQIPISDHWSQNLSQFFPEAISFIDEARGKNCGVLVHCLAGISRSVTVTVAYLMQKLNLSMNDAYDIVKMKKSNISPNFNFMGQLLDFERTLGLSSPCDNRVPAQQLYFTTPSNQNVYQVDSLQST
Chain of Voltage-gated potassium channel subunit beta-2 (Rattus norvegicus) (P62483 whole entry, looked up): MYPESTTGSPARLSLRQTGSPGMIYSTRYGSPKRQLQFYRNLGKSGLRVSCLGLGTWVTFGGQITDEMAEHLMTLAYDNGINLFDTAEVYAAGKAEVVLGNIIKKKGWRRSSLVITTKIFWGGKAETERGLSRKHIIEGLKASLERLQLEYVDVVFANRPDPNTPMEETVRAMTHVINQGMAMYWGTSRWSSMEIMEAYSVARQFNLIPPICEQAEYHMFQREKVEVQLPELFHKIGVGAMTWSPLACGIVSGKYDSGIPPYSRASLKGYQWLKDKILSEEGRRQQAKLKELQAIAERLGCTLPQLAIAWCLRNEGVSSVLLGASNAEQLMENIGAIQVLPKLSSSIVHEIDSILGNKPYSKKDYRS
Chain of Alpha-2C adrenergic receptor (Homo sapiens) (P18825 whole entry, looked up): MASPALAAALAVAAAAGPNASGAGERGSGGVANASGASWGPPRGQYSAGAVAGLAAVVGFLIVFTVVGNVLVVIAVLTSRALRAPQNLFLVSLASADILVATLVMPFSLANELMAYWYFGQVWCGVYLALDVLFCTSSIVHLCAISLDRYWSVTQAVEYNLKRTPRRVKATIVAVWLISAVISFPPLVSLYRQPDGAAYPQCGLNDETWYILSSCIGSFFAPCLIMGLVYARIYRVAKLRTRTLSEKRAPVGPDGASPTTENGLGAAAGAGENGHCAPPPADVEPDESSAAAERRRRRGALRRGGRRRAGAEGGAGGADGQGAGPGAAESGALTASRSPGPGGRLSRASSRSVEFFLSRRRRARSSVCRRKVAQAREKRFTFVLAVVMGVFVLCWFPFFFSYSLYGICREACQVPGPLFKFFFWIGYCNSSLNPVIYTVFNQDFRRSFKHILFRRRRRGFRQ

Row | Compound | cell count [1] | inhibition [1] | inhibition [2] | nuclei count [2] [%] | z-score [3, 10] | z-score [3, 11] | z-score [3, 12] | inhibition [4] | fluorescence slope [5] | NADPH fluorescence slope [6] | slope [7] | outcome [8] | inhibition [9]
1 | CCCCCCc1cc2cc(-c3nnc(-c4ccccc4O)o3)c(=O)oc2cc1O | 473 | -2.3% (inactive) | -99.6% (inactive) | 122 | -0.061 | 1.83 | -1.3 | -7.79% (inactive) | -0.274 (inactive) | 5.9e-06 (inactive) | 0.0685 (active) | inactive | 13.3% (inactive)
2 | CN(C)C=C1C(=O)c2ccccc2C1=O | 574 | -5.6% (inactive) | -153% (inactive) | 132 | -0.195 | -0.125 | -0.0657 | 11.9% (inactive) | -0.423 (inactive) | -4.2e-05 (inactive) | 0.00438 (inactive) | inactive | 60.8% (active)
3 | COc1ccc(CN2CCC(=O)NC2=O)cc1 | 670 | -14.7% (inactive) | -450% (inactive) | 162 | 0.756 | -1.36 | 0.0301 | 9.39% (inactive) | -0.502 (inactive) | -3.7e-05 (inactive) | 0.00539 (inactive) | inactive | 2.33% (inactive)
4 | CCOC(=O)c1c(CN2CCN(C)CC2)n(C)c2cc(Br)c(OC)cc12 | 320 | -0.7% (inactive) | -50.3% (inactive) | 138 | -0.018 | 0.891 | 1.91 | -12.3% (inactive) | -0.462 (inactive) | -0.000148 (inactive) | 0.00634 (inactive) | inactive | 53.1% (active)
5 | COC(=O)c1sc(NC(=O)C(C)C)c(C(=O)OC)c1C | 354 | -0.5% (inactive) | 29.8% (inactive) | 93.5 | -0.757 | -0.742 | 1.06 | 3.42% (inactive) | -0.426 (inactive) | -1.5e-05 (inactive) | 0.00623 (inactive) | inactive | -7.45% (inactive)
6 | CC1(C)Cc2c(sc3nc(SCC#N)n(C4CCCCC4)c(=O)c23)CO1 | 633 | -10.8% (inactive) | 51% (inactive) | 154 | -1.73 | 0.192 | 0.926 | 6.04% (inactive) | -0.356 (inactive) | -4.5e-05 (inactive) | 0.0054 (inactive) | inactive | -8.06% (inactive)
7 | CCOC(=O)c1n[nH]c2ccccc12 | 354 | -6.3% (inactive) | -168% (inactive) | 110 | 0.791 | -0.274 | -1.01 | 6.04% (inactive) | -0.399 (inactive) | 1.6e-05 (inactive) | 0.00468 (inactive) | inactive | -13% (inactive)
8 | Cn1c(=O)c2c(nc(OCc3cccnc3)n2Cc2ccccc2)n(C)c1=O | 599 | 8.2% (inactive) | 3.5% (inactive) | 138 | 1.08 | -0.258 | 0.62 | -2.91% (inactive) | -0.517 (inactive) | -0.000111 (inactive) | 0.00473 (inactive) | inactive | -5.51% (inactive)
9 | CC1(C)Cc2c(c(-c3ccccc3)nc3[nH][nH]c(=O)c23)CO1 | 666 | -17.1% (inactive) | -370% (inactive) | 162 | 0.742 | -0.0557 | 0.36 | -3.98% (inactive) | -0.513 (inactive) | -7.2e-05 (inactive) | 0.00403 (inactive) | inactive | 21% (inactive)
10 | CCOC(=O)c1[nH]c2cc3c(cc2c1NC(=O)CN1CCc2ccccc2C1)OCO3 | 523 | 0.1% (inactive) | -11.1% (inactive) | 104 | -0.283 | -0.223 | -0.654 | -1.75% (inactive) | -0.248 (inactive) | -1e-07 (inactive) | 0.00381 (inactive) | inactive | 25.5% (inactive)
11 | Fc1ccc2[nH]c3c(N4CCN(c5ccccc5)CC4)ncnc3c2c1 | 424 | 5.2% (inactive) | -109% (inactive) | 93.6 | -1.72 | -0.345 | 0.928 | 6.04% (inactive) | -0.334 (inactive) | 6.6e-06 (inactive) | 0.005 (inactive) | inactive | -1.66% (inactive)
12 | CSc1sc(C(=O)O)c2c1C(=O)CCC2 | 562 | -4.6% (inactive) | -163% (inactive) | 186 | -0.487 | 1.05 | 0.511 | 5.65% (inactive) | -0.486 (inactive) | -0.000199 (inactive) | 0.00495 (inactive) | inactive | -9.07% (inactive)
13 | O=C(CNC1=NCCC1)c1ccc2c(c1)OCCO2 | 488 | -10.2% (inactive) | -73% (inactive) | 161 | -0.692 | -1.12 | -0.547 | 28.6% (inactive) | -0.485 (inactive) | -0.000113 (inactive) | 0.006 (inactive) | inactive | -8.59% (inactive)
14 | Cc1ccccc1OCc1nc2ccccc2c(=O)n1NC(=O)c1ccco1 | 346 | -13.7% (inactive) | -57% (inactive) | 104 | 0.846 | 0.49 | -1.53 | 19.3% (inactive) | -0.498 (inactive) | -1.5e-05 (inactive) | 0.00616 (inactive) | inactive | 24.1% (inactive)
15 | CCCc1[nH]nc2c1C(c1cccc(OC)c1)C(C#N)=C(N)O2 (stereo unspecified) | 653 | -18% (inactive) | 32.3% (inactive) | 178 | -0.436 | -0.724 | 0.801 | 1.04% (inactive) | -0.401 (inactive) | -5.6e-05 (inactive) | 0.00438 (inactive) | inactive | 11.7% (inactive)
16 | CCOC(=O)CC(=O)CSc1nc(N)c(C#N)c(-c2ccc(F)cc2)c1C#N | 650 | -5.7% (inactive) | 44% (inactive) | 167 | -1.03 | 0.96 | 2.1 | -7.28% (inactive) | -0.366 (inactive) | -6.3e-05 (inactive) | 0.00627 (inactive) | inactive | -14.2% (inactive)
17 | CCCCn1c2nc3ccccc3nc2c2c(=O)n(CC(C)C)cnc21 | 391 | 2.5% (inactive) | 21.4% (inactive) | 141 | 0.699 | 0.544 | -0.343 | 17.4% (inactive) | -0.436 (inactive) | -9.3e-05 (inactive) | 0.00687 (inactive) | inactive | 33.2% (inactive)
18 | COc1cccc(N2CCN(C3CC(=O)N(c4cccc(Cl)c4)C3=O)CC2)c1 (stereo unspecified) | 325 | -2.2% (inactive) | -62.9% (inactive) | 80.7 | -0.898 | 1.47 | -0.427 | 3.42% (inactive) | -0.43 (inactive) | -0.00011 (inactive) | 0.00471 (inactive) | inactive | -11.3% (inactive)
19 | COc1cc(C2C3C(=O)N(c4ccc(F)cc4)C(=O)C3ON2c2ccccc2)ccc1O (stereo unspecified) | 470 | -13.5% (inactive) | -60% (inactive) | 137 | -1.73 | -0.628 | 0.0709 | -13.3% (inactive) | -0.498 (inactive) | -3.2e-05 (inactive) | 0.00461 (inactive) | inactive | 16.5% (inactive)
20 | COc1ccccc1C(=O)NC(=Nc1nc2ccccc2o1)NC(=O)c1ccccc1OC | 511 | -2.8% (inactive) | 0.2% (inactive) | 100 | -1.24 | -0.586 | 0.38 | -2.91% (inactive) | -0.572 (inactive) | -9.6e-05 (inactive) | 0.0126 (inactive) | inactive | -7.36% (inactive)
21 | COc1cccc(-c2nnc3sc(-c4ccccc4)nn23)c1 | 659 | 1.9% (inactive) | -40.1% (inactive) | 160 | -2.38 | 2.05 | 2 | -15% (inactive) | -0.424 (inactive) | -0.000144 (inactive) | 0.00489 (inactive) | inactive | -5.58% (inactive)
22 | C=CCSc1nc(C)c(CC=C)c(=O)[nH]1 | 482 | -4.7% (inactive) | -71.1% (inactive) | 87.6 | 0.711 | -0.59 | 0.352 | 11.9% (inactive) | -0.472 (inactive) | -1.2e-06 (inactive) | 0.00783 (inactive) | inactive | 31.6% (inactive)
23 | COc1ccc(C=NCCCN2CCOCC2)cc1 | 638 | -9.5% (inactive) | -363% (inactive) | 165 | -1.79 | -1.02 | 1.46 | -0.159% (inactive) | -0.486 (inactive) | -8.5e-05 (inactive) | 0.00493 (inactive) | inactive | -6.33% (inactive)
24 | [N-]=[N+]=CC(=O)c1ccnc(C(=O)C=[N+]=[N-])c1 | 544 | -10.2% (inactive) | -164% (inactive) | 136 | 1.23 | -1.66 | -0.478 | 21.8% (inactive) | -0.54 (inactive) | -6.3e-05 (inactive) | 0.00557 (inactive) | inactive | 3.22% (inactive)
25 | CCCCCSc1nc(O)cc(=O)[nH]1 | 366 | -1.9% (inactive) | -61.7% (inactive) | 116 | -1.75 | 1.21 | 0.475 | -0.624% (inactive) | -0.395 (inactive) | 1.3e-05 (inactive) | 0.00579 (inactive) | inactive | -10.7% (inactive)
26 | COc1ccc(-c2c3c([nH]c(=S)c2C#N)CCC3)cc1 | 527 | -5.1% (inactive) | -113% (inactive) | 192 | -0.0351 | 1.87 | 0.16 | 2.46% (inactive) | -0.314 (inactive) | -4.4e-06 (inactive) | 0.00379 (inactive) | inactive | -1.44% (inactive)
27 | CCN(CC)c1ccc2cc(-c3nnc(-c4ccncc4)o3)c(=O)oc2c1 | 490 | -5.2% (inactive) | -87.1% (inactive) | 137 | -0.456 | 1.6 | 0.914 | 72.4% (inactive) | -0.436 (inactive) | -0.000104 (inactive) | 0.00165 (inactive) | inactive | 6.54% (inactive)
